Results taken from ChEMBL document CHEMBL1140964, “1,8-Naphthyridines VII. New substituted 5-amino[1,2,4]triazolo[4,3-a][1,8]naphthyridine-6-carboxamides and their isosteric analogues, exhibiting notable anti-inflammatory and/or analgesic activities, but no acute gastrolesivity” (Eur J Med Chem, 2008).

Experiments:
Mus musculus [1] = experiment: Antinociceptive activity in Swiss mouse assessed as inhibition of acetic acid-induced writhing response at 50 mg/kg, po dose administered 1 hr before acetic acid challenge measured for 30 mins; type: functional
Outline: (§1)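 Swiss mice (25–35 g, either sex), fasted overnight, received compound orally in 0.5% methylcellulose or vehicle, with 8–10 per group. Testing started at 100 mg/kg with successive twofold dose reductions. Writhes were counted for 30 min after acetic acid injection. Percent inhibition of the writhing response was calculated versus vehicle controls (Student's t-test).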

Rattus norvegicus [2] = experiment: Antiinflammatory activity against carrageenan-induced paw edema in Wistar rat at 25 mg/kg, po dose administered 1 hr before carrageenan challenge assessed after 3 hrs; type: functional
Outline: (§2)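 Wistar rats (250–300 g, either sex), fasted overnight, dosed by oral gavage with the compound suspended in 0.5% methylcellulose. Controls received vehicle alone, with 8–10 animals per group. Dosing started at 100 mg/kg and was halved stepwise. Carrageenan (1%, 0.1 mL) was injected subplantar 1 h post-dose. Paw volume was measured by plethysmometer immediately and at 3 h, and % inhibition of swelling was calculated versus controls (Student's t-test).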

Rattus norvegicus [3] = experiment: Antiinflammatory activity against carrageenan-induced paw edema in Wistar rat at 50 mg/kg, po dose administered 1 hr before carrageenan challenge assessed after 3 hrs; type: functional; outline: as §2
Rattus norvegicus [4] = experiment: Antiinflammatory activity against carrageenan-induced paw edema in Wistar rat at 6.25 mg/kg, po dose administered 1 hr before carrageenan challenge assessed after 3 hrs; type: functional; outline: as §2
Rattus norvegicus [5] = experiment: Antiinflammatory activity against carrageenan-induced paw edema in Wistar rat at 3.12 mg/kg, po dose administered 1 hr before carrageenan challenge assessed after 3 hrs; type: functional
Mus musculus [6] = experiment: Antinociceptive activity in Swiss mouse assessed as inhibition of acetic acid-induced writhing response at 25 mg/kg, po dose administered 1 hr before acetic acid challenge measured for 30 mins; type: functional; outline: as §1
Mus musculus [7] = experiment: Antinociceptive activity in Swiss mouse assessed as inhibition of acetic acid-induced writhing response at 100 mg/kg, po dose administered 1 hr before acetic acid challenge measured for 30 mins; type: functional; outline: as §1
Mus musculus [8] = experiment: Sedative activity in Swiss mouse assessed as inhibition of spontaneous locomotor activity at 100 mg/kg, po dose measured for every 5 mins during 60 to 90 mins; type: organism-based; design: dose 100 mg/kg, route oral
Outline: (§3)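 Fasted Swiss mice (25–35 g, either sex) were given compound orally in 0.5% methylcellulose or vehicle. Each mouse was placed alone in a photobeam-type activity cage, with counts recorded every 5 min for 90 min. Pulses from the final 30 min were scored, with testing run 9:00–13:00. Percent inhibition was calculated versus controls (Student's t-test).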

Rattus norvegicus [9] = experiment: Antiinflammatory activity against carrageenan-induced paw edema in Wistar rat at 100 mg/kg, po dose administered 1 hr before carrageenan challenge assessed after 3 hrs; type: functional; outline: as §2
Rattus norvegicus [10] = experiment: Antiinflammatory activity against carrageenan-induced paw edema in Wistar rat at 12.5 mg/kg, po dose administered 1 hr before carrageenan challenge assessed after 3 hrs; type: functional; outline: as §2
Mus musculus [11] = experiment: Sedative activity in Swiss mouse assessed as inhibition on spontaneous locomotor activity at 25 mg/kg, po measured for every 5 mins during 60 to 90 mins; type: functional, organism-based; design: dose 25 mg/kg, route oral; outline: as §3
Mus musculus [12] = experiment: Sedative activity in Swiss mouse assessed as inhibition on spontaneous locomotor activity at 12.5 mg/kg, po dose measured for every 5 mins during 60 to 90 mins; type: ADME, organism-based; design: dose 12.5 mg/kg, route oral; outline: as §3
Mus musculus [13] = experiment: Antinociceptive activity in Swiss mouse assessed as inhibition of acetic acid-induced writhing response at 12.5 mg/kg, po dose administered 1 hr before acetic acid challenge measured for 30 mins; type: functional; outline: as §1
Rattus norvegicus [14] = experiment: Acute gastrolesivity in Wistar rat assessed as appearance of gastric lesions at 200 mg/kg, po after 5 hrs; type: toxicity, organism-based, Stomach; design: dose 200 mg/kg, route oral; settings: in vivo
Outline: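 Wistar rats (250–300 g, either sex), fasted overnight, given the compound orally at 200 mg kg-1 as a suspension in 0.5% methylcellulose by gavage (1 mL/100 g); 8 rats per compound. Stomachs were fixed in 2% formalin, opened along the greater curvature, and examined under a stereomicroscope by a blinded observer. The result is the number of rats with gastric damage over the number treated.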

Mus musculus [15] = experiment: Antinociceptive activity in Swiss mouse assessed as inhibition of acetic acid-induced writhing response at 200 mg/kg, po dose administered 1 hr before acetic acid challenge measured for 30 mins; type: functional
Rattus norvegicus [16] = experiment: Antiinflammatory activity against carrageenan-induced paw edema in Wistar rat at 200 mg/kg, po dose administered 1 hr before carrageenan challenge assessed after 3 hrs; type: functional

| SMILES | inhibition in vivo at 50 mg/kg (Mus musculus [1]) | inhibition in vivo at 50 mg/kg (Rattus norvegicus [3]) | inhibition in vivo at 25 mg/kg (Mus musculus [6]) | inhibition in vivo at 100 mg/kg (Mus musculus [7]) | inhibition at 100 mg/kg (Mus musculus [8]) | inhibition in vivo at 100 mg/kg (Rattus norvegicus [9]) | other results |
| --- | --- | --- | --- | --- | --- | --- | --- |
| CCN(CC)C(=O)c1c(N(C)CC)c2cccnc2n2c(C(C)C)nnc12 | 59% | 67% | 17% | 81% | 53% | 71% | inhibition in vivo at 25 mg/kg (Rattus norvegicus [2]): 65%; inhibition in vivo at 6.25 mg/kg (Rattus norvegicus [4]): 42%; inhibition in vivo at 3.12 mg/kg (Rattus norvegicus [5]): 0%; inhibition in vivo at 12.5 mg/kg (Rattus norvegicus [10]): 51% |
| CC(C)c1nnc2c(C(=O)N3CCCC3)c(N3CCN(C)CC3)c3cccnc3n12 |  |  |  | 100% |  | 0% |  |
| CCN(CC)C(=O)c1c(NC(C)C)c2cccnc2n2c(C(C)C)nnc12 | 54% | 75% | 33% | 83% | 98% | 81% | inhibition at 25 mg/kg (Mus musculus [11]): 26%; inhibition in vivo at 25 mg/kg (Rattus norvegicus [2]): 75%; inhibition at 12.5 mg/kg (Mus musculus [12]): 0%; inhibition in vivo at 12.5 mg/kg (Mus musculus [13]): 0%; inhibition in vivo at 6.25 mg/kg (Rattus norvegicus [4]): 15%; inhibition in vivo at 12.5 mg/kg (Rattus norvegicus [10]): 68% |
| CCN(CC)C(=O)c1c(NCC(C)C)c2cccnc2n2c(C(C)C)nnc12 | 33% | 66% |  | 100% | 15% | 70% | inhibition in vivo at 25 mg/kg (Rattus norvegicus [2]): 61%; inhibition in vivo at 6.25 mg/kg (Rattus norvegicus [4]): 27%; Activity (Rattus norvegicus [14]): Non-toxic; inhibition in vivo at 200 mg/kg (Mus musculus [15]): 100%; inhibition in vivo at 3.12 mg/kg (Rattus norvegicus [5]): 18%; inhibition in vivo at 200 mg/kg (Rattus norvegicus [16]): 74%; inhibition in vivo at 12.5 mg/kg (Rattus norvegicus [10]): 50% |
| CCN(CC)C(=O)c1c(N2CCN(C)CC2)c2cccnc2n2cnnc12 |  |  |  | 14% |  | 0% |  |
| CC(C)CNc1c(C(=O)N2CCCC2)c2nnc(C(C)C)n2c2ncccc12 | 64% |  | 29% | 60% | 5% | 0% |  |
| CCOC(=O)N1CCN(c2c(C(=O)N(CC)CC)c3nnc(C(C)C)n3c3ncccc23)CC1 | 75% |  | 53% | 100% | 83% | 0% | inhibition at 25 mg/kg (Mus musculus [11]): 96%; inhibition in vivo at 12.5 mg/kg (Mus musculus [13]): 29% |
| CCN(CC)C(=O)c1c(NN2CCN(C)CC2)c2cccnc2n2c(C(C)C)nnc12 |  |  |  | 17% |  | 0% |  |
| CCN(CC)C(=O)c1c(NCC(OC)OC)c2cccnc2n2c(C(C)C)nnc12 | 8% |  |  | 47% | 0% | 0% |  |
| CCNC(=O)c1c(N2CCN(C)CC2)c2cccnc2n2c(C(C)C)nnc12 | 24% |  |  | 79% | 80% | 0% |  |
| CCN(CC)C(=O)c1c(OC2CCN(C)CC2)c2cccnc2n2c(C(C)C)nnc12 | 35% |  |  | 87% | 65% | 18% |  |
| CCNc1c(C(=O)N(CC)CC)c2nnc(C(C)C)n2c2ccccc12 | 43% | 43% | 12% | 91% | 39% | 42% | inhibition in vivo at 25 mg/kg (Rattus norvegicus [2]): 24%; inhibition in vivo at 12.5 mg/kg (Rattus norvegicus [10]): 6% |
| CCN(CC)C(=O)c1c(NCC(C)C)c2ccccc2n2c(C(C)C)nnc12 | 29% |  |  | 88% | 14% | 0% |  |
| CCCCOc1c(C(=O)N(CC)CC)c2nnc(C(C)C)n2c2ncccc12 | 14% |  |  | 40% | 76% | 3% |  |
| CCN(CC)C(=O)c1c(OC(C)C)c2cccnc2n2c(C(C)C)nnc12 |  | 0% |  | 11% |  | 24% |  |
| CCN(CC)C(=O)c1c(OCC(C)C)c2cccnc2n2c(C(C)C)nnc12 |  |  |  | 26% |  | 0% |  |
| CCN(CC)C(=O)c1c(N2CCN(C)CC2)c2ccccc2n2c(C(C)C)nnc12 | 100% | 0% | 77% | 100% | 54% | 34% | inhibition at 25 mg/kg (Mus musculus [11]): 21%; inhibition in vivo at 12.5 mg/kg (Mus musculus [13]): 14% |
| CCN(CC)C(=O)c1c(N2CCN(C)CC2)c2ccccc2n2cnnc12 | 58% |  | 28% | 55% | 0% | 0% |  |
| CCOc1c(C(=O)N(CC)CC)c2nnc(C(C)C)n2c2ncccc12 |  |  |  | 22% |  | 10% |  |
| CCN(CC)C(=O)c1c(N2CCN(C)CC2)c2cccnc2n2c(-c3ccccc3)nnc12 | 62% |  | 15% | 100% | 72% | 0% |  |
| CCc1nnc2c(C(=O)N(CC)CC)c(NCCC(C)C)c3cccnc3n12 | 75% | 41% | 15% | 98% | 95% | 41% | inhibition in vivo at 25 mg/kg (Rattus norvegicus [2]): 43%; inhibition in vivo at 6.25 mg/kg (Rattus norvegicus [4]): 0%; inhibition in vivo at 12.5 mg/kg (Rattus norvegicus [10]): 29% |
| CCN(CC)C(=O)c1c(OC2CCN(C)CC2)c2cccnc2n2cnnc12 | 20% |  |  | 45% | 55% | 0% |  |
